Assay results of several laboratories.
Each line is one published result; the experiments were not run side by side.
Read-out: cell growth or viability

Structure (SMILES) | cell line | test | conditions | measurement | value
CCOC(=O)c1c(C)ncn1CC(c1cn(C)c2ccc([N+](=O)[O-])cc12)c1cn(C)c2ccc([N+](=O)[O-])cc12 | HaCaT | MTS | 24 h | CC50 | > 20 µM
CC1(C)CC[C@]2(C)CC[C@]3(C)C(=CC[C@@H]4[C@@]5(C)CC[C@H](O)C(C)(C)[C@@H]5CC[C@]43C)[C@@H]2C1 | WI-38 | WST-1 | 48 h | IC50 | 103 µM
O=c1oc2c(O)c(O)cc3c(=O)oc4c(O)c(O)cc1c4c23 | CEM-GFP | MTT | 48 h | CC50 | > 250 mg/L
CCOC(=O)C(C(C)=O)=C1Sc2nc3ccc(S(=O)(=O)N4CCCC4)cc3nc2S1 | WI-38 | MTT | 25 µM, 24 h | viability | 60.1%
C[Si](C)(C)c1cc(C(=O)[C@H](Cc2ccccc2)NC(=O)[C@H](Cc2ccccc2)NC(=O)N2CCOCC2)no1 (single isomer, unassigned) | MRC-5 SV2 | – | – | CC50 | > 64 µM
COc1cccc2c1C(=O)c1c(O)c3c(c(O)c1C2=O)C[C@@](O)(C(=O)CO)C[C@@H]3O[C@H]1C[C@H](N)[C@H](O)[C@H](C)O1 | WI-38 | MTT | 3.125 µM, 24 h | viability | 64.9%
O=c1[nH]cc(F)c(=O)[nH]1 | WI-38 | WST-1 | 48 h | IC50 | 63.4 µM
C[C@@H]1[C@H](O)[C@@H](C)/C=C/C=C/C=C/C=C/C=C/C=C/C=C/[C@H](O[C@@H]2O[C@H](C)[C@@H](O)[C@H](N)[C@@H]2O)C[C@@H]2O[C@](O)(C[C@@H](O)C[C@@H](O)[C@H](O)CC[C@@H](O)C[C@@H](O)CC(=O)O[C@H]1C)C[C@H](O)[C@H]2C(=O)O | HaCaT | MTS | 24 h | CC50 | 7.95 µM
O=C(N[C@@H](Cc1ccccc1)C(=O)c1c[nH]nn1)[C@H](Cc1ccccc1)NC(=O)N1CCOCC1 | MRC-5 SV2 | – | – | CC50 | > 64 µM
O=C1CCCCC1=C1Sc2nc3ccc(S(=O)(=O)N4CCCC4)cc3nc2S1 | WI-38 | MTT | 3.125 µM, 24 h | viability | 100%
O=C(N[C@@H](Cc1ccccc1)C(=O)c1cc(-c2ccccc2)no1)[C@H](Cc1ccccc1)NC(=O)N1CCOCC1 (mixture of isomers) | MRC-5 SV2 | – | – | CC50 | > 64 µM
N#CC(C(=O)Nc1cccc(C(F)(F)F)c1)=C1Sc2nc3ccc(S(=O)(=O)N4CCCC4)cc3nc2S1 | WI-38 | MTT | 25 µM, 24 h | viability | 67.5%
COC(=O)c1c(C)ncn1CC(c1c[nH]c2cc(Br)ccc12)c1c[nH]c2cc(Br)ccc12 | HaCaT | MTS | 24 h | CC50 | > 20 µM
O=C(/C=C/c1ccc(O)c(O)c1)O[C@@H]1C[C@](O)(C(=O)O)C[C@@H](O)[C@H]1O | WI-38 | WST-1 | 48 h | IC50 | 91.2 µM
O=C(N[C@@H](Cc1ccccc1)C(=O)c1cc(-c2ccccc2)on1)[C@H](Cc1ccccc1)NC(=O)N1CCOCC1 (single isomer, unassigned) | MRC-5 SV2 | – | – | CC50 | > 64 µM
O=c1c(O)c(-c2ccc(O)c(O)c2)oc2cc(O)cc(O)c12 | WI-38 | WST-1 | 48 h | IC50 | 87.6 µM
O=C(N[C@@H](Cc1ccccc1)C(=O)c1noc(-c2ccccc2)n1)[C@H](Cc1ccccc1)NC(=O)N1CCOCC1 | MRC-5 SV2 | – | – | CC50 | > 64 µM
Nc1ncnc2c1ncn2[C@@H]1O[C@H](CO)[C@@H](O)[C@H]1O | WI-38 | WST-1 | 48 h | IC50 | 131 µM
O=C(N[C@H](CCc1ccccc1)C(=O)c1cc(Cc2ccccc2)on1)[C@H](Cc1ccccc1)NC(=O)N1CCOCC1 | MRC-5 SV2 | – | – | CC50 | > 64 µM
CC(=O)OC1c2c(ccc3ccc(=O)oc23)OC(C)(C)C1OC(=O)C(C)(O)C(C)O (stereo not drawn) | WI-38 | WST-1 | – | IC50 | 89.6 µM
N=C(N)c1ccc(OCCCCCOc2ccc(C(=N)N)cc2)cc1 | HaCaT | MTS | 24 h | CC50 | > 20 µM
